# Sampled rows, rich in hits. Any-hit rate of the full collection: about 2.4%.
# RORa activator – activates the human nuclear receptor RORA | P35398 | CHO-K1 Gal4-RORA LBD luciferase reporter, luminescence; percent increase over mock-subtracted basal signal | activation, % at 10 µM | hit rate 1.5% among 65,000 | AID 560;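 active = activation above the mean of all tested compounds plus 3 SD, cut at about 49% in these data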;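 note: 0% = DMSO-treated RORA cells and 100% = added signal equal to DMSO minus mock-transfected cells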
# MMP13 inh – inhibitors of human MMP13 | P45452 | MMP-13 fTHP FRET cleavage, Mca fluorescence | inhibition, % at 4 µM | hit rate 0.07% among 65,000;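 active = inhibition above the mean of compound-free control plate wells plus 3 SD, cut at about 14% in these data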;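 note: 0% = DMSO wells and 100% = wells with reference MMP-13 inhibitor after basal subtraction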
# HePTP inh – blocks human HePTP tyrosine phosphatase | P35236 | recombinant HePTP phosphatase activity, OD absorbance | inhibition, % at 20 µM | hit rate 0.64% among 110,000; in the data active = inhibition above about 50%;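 note: plate controls were vehicle for no effect and reference inhibitor for full effect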
# SF1 activator – activates the human nuclear receptor SF-1 | AID 522 | CHO-K1 Gal4-SF-1 LBD luciferase reporter; % increase over DMSO SF-1-specific signal | hit rate 1.9% among 65,000 | activation, % at 10 µM;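 active = activation above the mean activation of all tested compounds plus 3 SD, cut at about 50% in these data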
# Target sequence (Q13285 whole entry, looked up, the tested form may be a part): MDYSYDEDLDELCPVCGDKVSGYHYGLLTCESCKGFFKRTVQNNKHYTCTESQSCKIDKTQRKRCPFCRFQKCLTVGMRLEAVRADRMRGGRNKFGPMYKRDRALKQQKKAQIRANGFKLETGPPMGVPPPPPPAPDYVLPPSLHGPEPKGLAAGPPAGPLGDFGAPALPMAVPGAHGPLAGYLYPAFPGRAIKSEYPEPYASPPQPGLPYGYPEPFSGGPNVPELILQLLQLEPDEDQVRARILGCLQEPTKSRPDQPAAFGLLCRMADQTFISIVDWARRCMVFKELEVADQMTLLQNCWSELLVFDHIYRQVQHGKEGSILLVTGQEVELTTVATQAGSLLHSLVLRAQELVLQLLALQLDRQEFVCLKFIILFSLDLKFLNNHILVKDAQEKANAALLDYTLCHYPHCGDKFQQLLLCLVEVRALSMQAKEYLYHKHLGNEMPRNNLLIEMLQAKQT
#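 Test system: transient Gal4-SF-1 LBD reporter, CHO-K1; Amount: 4,000 CHO-K1 cells per well; Doses: 10 µM only; Timing: compound exposure 20 h at 37 °C; Signal: luciferase light emission; Read-out basis: percent activation relative to DMSO median and mock-transfected background; Control set: DMSO negative control and −SF1 background wells; Replicates: one test per compound.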
# AP complement – alternative pathway complement inhibition, orthogonal assay; Human serum alternative complement pathway, LPS-coated ELISA, C3 deposition; tested in compound mixtures; inhibition, % at 5 µM; hit rate 0.08% among 62,000; AID 1235;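 active = inhibition above 30% in each of the two pooled mixtures holding the compound, so the lower value exceeds 30%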;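 note: 0% = serum in Mg-EGTA without compound and 100% = EDTA serum blank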
#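 Assay system: human serum alternative complement pathway, C3 deposition on LPS-coated wells; Dosing: 5 µM per compound in ten-compound mixtures; Detection: Anti-C3 ELISA, OD 450 nm; Buffer or medium: Mg2+-EGTA GVB++ buffer containing human serum at 1:15 dilution; Timing: 1 h at 37 °C; Replication: two different pools per compound.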
# E coli RNAP – Escherichia coli RNA polymerase inhibition | hit rate 0.2% among 62,000 | P0A8V2 | inhibition, %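 (tested at 10 µM)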 | E. coli RNA polymerase, fluorescence transcription assay; in the data active = inhibition above about 20%;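 note: 0% = enzyme without compound and 100% = no enzyme blank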
# * hit, by the source's call; · = no result shown.
SMILES,RORa activator,MMP13 inh,HePTP inh,SF1 activator,AP complement,E coli RNAP
Nc1nc(-c2ccc3c(c2)OCCO3)cs1,50.3*,3.1,7.8,64.1*,10.6,-1.1
Brc1cccc(-c2nnc(-c3ccccc3)o2)c1,39.0,1.0,4.2,60.5*,12.4,3.5
N#Cc1cc2c(nc1SCC(=O)Nc1ccc(S(N)(=O)=O)cc1)CCC2,·,·,-5.0,·,·,·
COc1cccc(-c2cc(C(=O)N3CCCCC3C)no2)c1 (configuration not stated),49.5*,-5.8,5.4,86.0*,16.5,1.9
Clc1ccccc1OCc1nc(-c2ccccn2)no1,-5.4,2.0,12.2,17.6,10.6,8.4
O=C(NCc1ccco1)Nc1ccc(Br)cc1Cl,57.2*,6.5,6.0,59.5*,17.1,-5.7
COCc1cc(C(C)(C)C)c(O)c(O)c1C(C)(C)C,·,·,-5.7,·,·,·
CCOC(=O)CCc1c(C)nc2cc(-c3ccc(C)cc3)[nH]n2c1=O,·,·,-7.2,·,·,·
CCCCOc1ccc(-c2nnc(-c3ccncc3)o2)cc1,58.7*,-114.8,11.0,39.4,1.9,9.4
Cc1ccc(OCCCN2CCCC2)c(C(C)(C)C)c1,·,·,5.7,·,·,·
O=c1oc2ccccc2cc1-c1nnc(-c2cccc(Br)c2)o1,28.6,0.3,-2.8,53.1*,-15.3,-1.3
O=C1NN(c2ccc(Cl)c(Cl)c2)C(=O)/C1=C/c1ccc2c(c1)OCO2,·,·,4.5,·,·,·
O=C1NC(=O)/C(=C/c2ccc(-c3ccc(O)c(C(=O)O)c3)o2)S1,·,·,102.4*,·,·,·
CCOc1ccc2nc(NC(=O)C(CC)Sc3nc(C)cc(=O)[nH]3)sc2c1 (configuration not stated),51.8*,2.2,9.3,22.8,8.3,11.8
COc1ccc(NC(=O)Nc2cccc(C)n2)cc1,28.2,-4.8,-15.4,64.1*,6.7,5.9
COCc1nc(-c2ccc(-c3ccccc3)nc2OC)no1,71.5*,-6.2,7.7,32.2,15.5,8.3
COc1ccc(NC(=O)c2cnc3ccccn3c2=O)cc1OC,52.8*,0.1,-2.3,18.1,0.6,8.9
O=C(COc1ccccc1)Nc1cccc([N+](=O)[O-])c1,·,·,3.2,·,·,·
Cc1cc(C)c2nc3s/c(=C\c4ccc(-c5cc(C)c(C)cc5[N+](=O)[O-])o4)c(=O)n3c2c1,·,·,-2.2,·,·,·
COc1cc2ccccc2cc1C(=O)Nc1ccc(N2CCN(C)CC2)cc1,59.1*,-1.1,-1.5,36.2,-8.8,10.4
O=C(Nc1cccnc1)c1ccccc1Oc1ccccc1,0.5,-0.9,6.6,-5.3,8.4,0.8
O=C(/C=C/c1cccs1)N1CCN(Cc2ccccc2)CC1,·,·,-12.8,·,·,·
O=C(NCc1ccccc1)c1noc2c1CCCC2,37.4,11.8,5.2,11.9,0.9,3.9
c1cncc(-c2nc(-c3cccs3)cs2)c1,39.5,2.0,14.7,10.2,-2.2,3.4
O=C(NCc1ccc2c(c1)OCO2)c1cccnc1,-15.2,5.6,1.2,7.9,5.8,5.6
SMILES,RORa activator,MMP13 inh,HePTP inh,SF1 activator,AP complement,E coli RNAP
CC1(C)Cc2c(sc(NC(=O)C3(c4ccccc4)CCCC3)c2C#N)CO1,·,·,105.5*,·,·,·
Cc1ccc(-c2csc(NC(=O)c3ccno3)n2)cc1,60.3*,-1.4,4.2,27.9,3.7,7.1
N#C/C(C(=O)c1ccccc1)=C1/CCCCCN1,35.0,3.6,-0.3,60.7*,3.9,0.1
c1cnc(Nc2nc(-c3cccs3)cs2)nc1,·,·,102.0*,·,·,·
O=C(Nc1ccc2c(c1)OCO2)c1cccc(F)c1,52.0*,-7.0,5.6,20.6,16.0,·
Cc1nc2oc3c(NCc4ccccc4)ncnc3c2c2c1COC(C)(C)C2,-27.3,-108.2,0.9,21.6,11.4,0.7
COc1cccc(OC)c1C(=O)Nc1cccc(Oc2ccc3c(c2)C(=O)N(c2ccccc2)C3=O)c1,·,·,-9.8,·,·,·
CCc1ccc(CCC(=O)Nc2nnc(C)s2)o1,-10.8,0.3,5.1,3.0,26.9,0.6
O=[N+]([O-])c1cccc2c1NC(c1ccc(Cl)cc1)C1CC=CC21 (configuration not stated),·,·,104.3*,·,·,·
O=C1N/C(=N/N=C\c2ccco2)SC1Cc1ccc(SC(F)F)cc1 (configuration not stated),·,·,-0.9,·,·,·
CCOC(=O)CSc1nc2cc3c(cc2cc1C#N)OCO3,47.7,-12.7,3.5,65.6*,9.3,11.9
COc1cccc(Cn2c(C3CC3)nc3ccc(NC(=O)c4ccco4)cc3c2=O)c1,12.0,-10.6,8.7,19.9,1.7,2.5
O=C1c2cccc3cccc(c23)C(=O)N1CCS(=O)(=O)OCC(F)(F)C(F)F,·,·,4.3,·,·,·
O=C(O)CCN1C(=O)/C(=C/c2cn(-c3ccccc3)nc2-c2ccc(Br)cc2)SC1=S,·,·,101.3*,·,·,·
CCOC(=O)c1c(NC(=O)c2cccs2)sc(C(=O)Nc2ccccc2C(F)(F)F)c1C,·,·,7.7,·,·,·
c1ccc(CSc2ncn(-c3ccccc3)n2)cc1,48.0,-1.1,-0.8,81.0*,13.3,-1.5
O=C(NCCN1C(=O)C2C3C=CC(C3)C2C1=O)Nc1ccc(Br)cc1 (configuration not stated),84.3*,1.3,-9.2,83.7*,3.2,12.5
CCCn1c(=O)c2ccccc2n2c(SCCOc3ccccc3)nnc12,-16.4,-10.6,3.1,-7.4,4.9,2.2
CCOc1ccc(-c2nnc(-c3ccncc3)o2)cc1,36.4,-22.5,2.6,39.3,17.1,4.6
Nc1nc(CSc2nc3ccccc3[nH]2)cs1,28.9,-2.2,-1.9,9.5,12.3,6.1
CC1(C)Cc2c(sc(NC(=O)c3ccc(Br)o3)c2C#N)CO1,9.3,-2.3,2.6,62.3*,·,5.5
CCOc1ccc2nc(NC(=O)c3ccoc3C)sc2c1,-25.7,-8.2,-6.1,-28.8,-1.0,-4.7
O=C(NC(NC(=O)c1ccccc1)c1cccc([N+](=O)[O-])c1)c1ccccc1,·,·,103.7*,·,·,·
O=C(COc1ccccc1Cl)NNC(=O)c1ccncc1,·,·,101.1*,·,·,·
CCOC(=O)c1ccc2nc(NC(=O)c3ccco3)sc2c1,-14.0,-11.2,·,14.2,·,·
SMILES,RORa activator,MMP13 inh,HePTP inh,SF1 activator,AP complement,E coli RNAP
COC(=O)c1cccc(NC(=O)CSc2nc3cccnc3n2C)c1,81.5*,11.0,-8.2,35.5,-1.8,13.5
Cc1csc2nc(CSc3nc4ccccc4o3)c(Br)n12,34.4,1.0,7.4,61.1*,14.2,-8.0
CC(C)(C)n1ncc2c(=O)n(CC(=O)NCc3ccc(F)cc3)cnc21,67.1*,-3.0,-0.5,91.6*,-4.0,2.4
O=C(O)c1cc(-c2ccc(/C=C3/Sc4ccccc4C3=O)o2)ccc1O,·,·,102.1*,·,·,·
C=CCN1C(=O)S/C(=C/c2cc(Br)c(O)c(OCC)c2)C1=O,·,·,4.6,·,·,·
O=c1c(-c2ccccc2)coc2cc(OCc3ccccc3Cl)ccc12,·,·,-5.2,·,·,·
O=C(NCc1ccc2c(c1)OCO2)c1cc(-c2ccccc2Cl)nc2ccccc12,·,·,6.1,·,·,·
O=C1c2ccccc2C(=O)N1CCCc1nc(-c2cccnc2)no1,-15.1,4.8,10.6,-5.3,11.0,4.8
C=CCC1(O)C(C)C(c2ccccc2)NC(c2ccccc2)C1CCC (configuration not stated),·,·,7.2,·,·,·

# Source: PubChem BioAssay
